Test [1] relates to Canis familiaris. As to the kind of experiment: Heart rate in dog after administering ca. 1.875 mg/Kg drug intravenously. The class given is functional, Canis lupus familiaris. The essentials:
(§1)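 Adult mongrel dogs anesthetized with sodium pentobarbital (45 mg/kg ip) and artificially respired. MAP measured via cannulated femoral artery; HR from cardiotachometer; LV +dP/dtmax via Millar catheter; CF by Walton Brodie strain gauge on right ventricle (baseline tension 100 g). Compound in 10% DMF/saline or HCl salt, infused iv into femoral vein over 5 min per step. Each step given at peak of the prior one; three to four increasing doses. Response expressed as % change from predrug control; n = 1–5 dogs.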

The next test is filed under the species Mustela putorius furo. As to the kind of experiment: In vitro changes in contractile force (CF) quantitated by determining the maximal increase in isometric tension by using ferret papillary muscle. The class given is functional, tissue-based. Conditions: Muscle tissue. In a few lines:
(§2)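 Isolated ferret papillary muscle in Tyrode's solution with timolol (1×10^-7 M), equilibrated 2 h. Compound diluted from 1×10^-2 M DMSO stock and added at serially increasing concentrations, up to 10 μM. Isometric tension read 15 min after each addition. Result is maximal increase as % of control tension, from mean of n ≥ 3.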

The test system of test [2] is Canis familiaris. As to the kind of experiment: Mean arterial blood pressure in dog after administering ca. 1.875 mg/Kg drug intravenously. The arrangement: unit not given beside the values. The class given is functional, Canis lupus familiaris. In a few lines:
as §1

Test [3] can be described thus: Relative change in CF was determined by calculating the effective concentration that produced a 50% of maximum increase in tension. The class given is functional, Mustela putorius furo. The essentials: (§3)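 Ferret papillary muscle in Tyrode's solution with timolol (1×10^-7 M); compound given at cumulative serially increasing concentrations, each read at 15 min. EC50 is the concentration giving 50% of that compound's own maximal tension increase. Estimated graphically from mean data, n ≥ 3.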

Test [4] is filed under the species Canis familiaris. As to the kind of experiment: dP/dt max was determined in dog. The class given is functional, Canis lupus familiaris. The arrangement: unit not given beside the values. In a few lines:
as §1

Test [5] has as its system Canis familiaris. As to the kind of experiment: Cardiac force in dog after administering ca. 1.875 mg/Kg drug intravenously. The arrangement: unit not given beside the values. Format: functional, Canis lupus familiaris. In a few lines:
as §1

Test [6] concerns Canis familiaris. Kind of test: Effective dose required to produce 50% increase of cardiac force in dog after administering ca. 1.875 mg/Kg drug intravenously. Format: functional. Conditions: Canis lupus familiaris, iv. The essentials:
as §1

Test [7] in a line: In vitro changes in contractile force (CF) quantitated by determining the maximal increase in isometric tension by using ferret papillary muscle. Format: functional, Mustela putorius furo, Muscle tissue. The essentials: as §2
The test system of test [8] is Canis familiaris. As to the kind of experiment: Cardiac force was determined in dog after administering ca. 1.875 mg/kg drug intra venously. The class given is functional, Canis lupus familiaris. In a few lines: as §1
Test [9] relates to Canis familiaris. As to the kind of experiment: Dose to produce a 50% increase of CF n dog after administering ca. 1.875 mg/kg drug intra venously. The following applies: Canis lupus familiaris. The class given is functional. In a few lines: as §1
Test [10] has as its system Canis familiaris. Kind of test: Mean arterial blood pressure determined in dog after administering ca. 1.875 mg/kg drug intra venously. The class given is functional, Canis lupus familiaris. In a few lines: as §1
Test [11] relates to Canis familiaris. Kind of test: Heart rate determined in dog after administering ca. 1.875 mg/kg drug intra venously. Format: functional, Canis lupus familiaris. The essentials:
as §1

Test [12] in a line: Relative changes in CF was determined by calculating the effective concentration that produced a 50% of maximum increase in tension. Format: functional, Mustela putorius furo. The essentials:
as §3

In general, EC50 refers to the concentration that produces a half-maximal response. One may read the ED50 as the dose that gives a 50% effect, or the effect in half of the subjects.

Structures are written as SMILES. Activity calls are given as the source filed them. The rule behind the calls is not given here.

As to `Fc1ccc(C(c2ccc(F)cc2)N2CCN(CCCSc3[nH]cnc4ncnc3-4)CC2)cc1`, the Heart rate in the test on Canis familiaris [1] was determined as 2. The Max entry in the test listed under Mustela putorius furo was “inactive”. In the test with Canis familiaris [2], this compound gave an MAP of -6. Besides, in test [3], the EC50 result is on record as “Not Active”. Also, the dP/dt max in the test listed under Canis familiaris [4] came out at 17. The compound further gave a Cardiac force in the test with Canis familiaris [5] of 38. Besides, it took a dose of 1.3 mg/kg to reach the 50% effect level with Canis familiaris [6] (ED50).

`CC(=O)Oc1ccccc1C(=O)OC(CSc1[nH]cnc2ncnc1-2)CN1CCN(C(c2ccc(F)cc2)c2ccc(F)cc2)CC1` (stereo not given) displayed a Max in [7] of 34%. Besides, the Cardiac force with Canis familiaris [8] is recorded as 56. The compound also had a dP/dt max in the test listed under Canis familiaris [4] of 34. Besides, it took a dose of 1.6 mg/kg to reach the 50% effect level in the test with Canis familiaris [9] (ED50). Further, in the test on Canis familiaris [10], the MPA stood at 0. For the same compound, the Heart rate with Canis familiaris [11] is 1. Also, the EC50 in [12] was 2500 nM.

In the test on Canis familiaris [1], `OC(COc1[nH]cnc2ncnc1-2)CN1CCN(C(c2ccccc2)c2ccccc2)CC1` (stereo not given) showed a Heart rate of 2. Besides, in the test listed under Mustela putorius furo, the Max entry is “inactive”. This compound also gave an MAP with Canis familiaris [2] of 4. In addition, the EC50 result in test [3] was “Not Active”. For the same compound, the dP/dt max in the test listed under Canis familiaris [4] is given as 37. Besides, the Cardiac force with Canis familiaris [5] turned out to be 69. This compound also yielded an ED50 in the test with Canis familiaris [6] of 0.9 mg/kg.

In the case of `CN(CC(O)CN1CCN(C(c2ccc(F)cc2)c2ccc(F)cc2)CC1)c1[nH]cnc2ncnc1-2` (stereo not given), the Heart rate in the test on Canis familiaris [1] was 7. For the same compound, the Max entry in the test listed under Mustela putorius furo was “inactive”. Further, in the test on Canis familiaris [2], the MAP turned out to be 4. For the same compound, the 50% effective concentration (EC50) result in test [3] was “Not Active”. Further, the dP/dt max in the test listed under Canis familiaris [4] came out at 66. For the same compound, in the test on Canis familiaris [5], the Cardiac force is listed as 82. In the test with Canis familiaris [6], this compound returned an ED50 of 0.74 mg/kg.

`OC(COc1[nH]cnc2ncnc1-2)CN1CCN(C(c2ccc(F)cc2)c2ccc(F)cc2)CC1` (stereo not given) yielded a Heart rate with Canis familiaris [1] of 12. Further, the Max entry in the test filed under Mustela putorius furo was “inactive”. In the test on Canis familiaris [2], the MAP came to 4. For the same compound, the EC50 entry in test [3] is “Not Active”. This compound also yielded a dP/dt max in the test listed under Canis familiaris [4] of 58. Further, the Cardiac force in the test with Canis familiaris [5] is recorded as 80. The compound also showed an ED50 in the test on Canis familiaris [6] of 0.72 mg/kg.

Values taken from ChEMBL document CHEMBL1126098, “Synthesis and SAR of 6-substituted purine derivatives as novel selective positive inotropes” (J Med Chem, 1992).
